Source: PubChem BioAssay
Compounds with a hit are over-represented: about 3.6% of the library has one in this group of screens.
HCV NS3 hel inh: inhibitors of HCV NS3 helicase, primary screen, biochemical, Cy5 molecular beacon fluorescence | Hepatitis C virus NS3 helicase | NS3 helicase DNA unwinding | inhibition, % at 10.9 µM | hit rate 0.56% among 290,000;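 active means inhibition above the mean of all tested compounds plus 3 SD, set per campaign, cut at about 35% in these data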;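 further: 0% = DMSO wells and 100% = thioflavine S control wells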
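Material: hepatitis C virus NS3 helicase domain fragment enzyme; measured by: Cy5 fluorescence, 0 and 60 min reads; control set: DMSO and thioflavine S; incubation: 60 min unwinding reaction at 25 °C after ATP addition; read-out basis: % inhibition from 60/0 min fluorescence ratio, DMSO 0%, thioflavine S 100%; repeats: singlicate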
FGF22 binding: binders of human FGF22 protein, primary screen, FGF22 synaptogenesis inhibitor project, biophysical, thermal shift, single point. Fibroblast growth factor 22 (Homo sapiens), Q9HCT0. recombinant FGF22 thermal shift, SYPRO orange fluorescence; percent of sucrose octasulfate shift, DMSO zero. activity (Tm shift, normalised), % at 9.99 µM. hit rate 1.5% among 340,000;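 active means mean Tm shift, scaled 0 neutral to 100 positive control, at about 1.3% or above, every replicate too, limit read from the data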
Target sequence (Q9HCT0 whole entry, looked up): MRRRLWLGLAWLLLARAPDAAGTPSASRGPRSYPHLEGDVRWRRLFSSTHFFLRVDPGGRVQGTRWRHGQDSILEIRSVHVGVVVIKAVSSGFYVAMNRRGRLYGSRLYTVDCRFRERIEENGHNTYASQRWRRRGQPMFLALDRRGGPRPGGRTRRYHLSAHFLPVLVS
FID counter: compounds displacing fluorescent DNA intercalator, primary screen, artefact control for HCV NS3 helicase inhibitor project, biochemical, FID fluorescence; DNA fluorescent intercalator displacement; inhibition, % at 7.9 µM; hit rate 0.17% among 290,000; AID 1845, 2009; in the data active means inhibition above about 37%;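 further: 0% = vehicle and 100% = reference compound; higher means more ethidium bromide displaced from hairpin DNA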
EBNA-1 inhibitor: EBNA-1 DNA-binding inhibitors, primary screen, biochemical, fluorescence polarization; inhibition, % at 14.8 µM; hit rate 0.34% among 300,000; in the data active means inhibition above about 28%
GRIN3A LBD mod: binders of NR3A ligand-binding domain, primary screen, biophysical, differential scanning fluorimetry, uHTS | Glutamate receptor ionotropic, NMDA 3A (GRIN3A) ligand-binding domain | NR3A LBD differential scanning fluorimetry, Tm shift; 0% = protein alone, 100% = glycine-bound protein | Tm shift relative to glycine control, % at 25 µM | hit rate 2.5% among 340,000;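 active means melting temperature shift of at least 10% of the positive control shift, at one fixed dose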
ZTA counter: ZTA (EBV) inhibition in EBNA-1 counter-screen. P03206. ZTA-DNA binding, fluorescence polarization. inhibition, % at 11 µM. hit rate 0.15% among 320,000. AID 2234; in the data active means inhibition above about 33%
Target sequence (P03206 whole entry, looked up): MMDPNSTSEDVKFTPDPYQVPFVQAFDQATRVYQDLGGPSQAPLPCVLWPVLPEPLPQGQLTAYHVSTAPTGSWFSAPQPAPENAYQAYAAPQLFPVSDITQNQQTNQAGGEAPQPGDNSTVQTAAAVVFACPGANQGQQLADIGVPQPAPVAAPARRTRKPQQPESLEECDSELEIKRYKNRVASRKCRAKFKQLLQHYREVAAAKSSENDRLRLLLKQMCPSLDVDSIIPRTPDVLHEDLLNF
The depositor's hits bear a star; . = no result given.

SMILES | HCV NS3 hel inh | FGF22 binding | FID counter | EBNA-1 inhibitor | GRIN3A LBD mod | ZTA counter
O=C(Cc1ccccn1)N1CCCCN2[C@H](CO)[C@@H](c3ccc(-c4ccccc4F)cc3)[C@@H]2C1 | . | 0 | . | . | . | .
COC(=O)c1c(C)n(Cc2ccccc2)c2ccc(O)cc12 | -13 | 0 | -22 | 4 | 14* | 2
COc1c(C)cc(C(=O)C2CCCN(Cc3cccc(C)n3)C2)cc1C (centres undefined) | -2 | 44* | 9 | 7 | 2 | 0
C[C@@H]1CN([C@@H](C)CO)C(=O)CCCn2cc(nn2)CO[C@@H]1CN(C)C(=O)Oc1cccc2ccccc12 | . | 0 | . | . | . | .
Cc1c(NC(NC(=O)CF)C(Cl)(Cl)Cl)c(=O)n(-c2ccccc2)n1C (centres undefined) | -4 | 43* | 3 | 12 | -1 | 7
O=C1CCN(C(=O)Cc2ccccc2[N+](=O)[O-])CC1 | -4 | 44* | -3 | -8 | -1 | 0
CCN1[C@@H]2Cn3c(ccc(-c4cccc(OC)c4)c3=O)[C@H]1[C@@H](C(=O)OC)[C@@H]2CO | . | 0 | . | . | . | .
Cn1cccc1/C=C1\C(=O)NC(=O)N(CCC2=CCCCC2)C1=O | 21 | 0 | -14 | . | -22 | .
O=C(Cc1cccnc1)N1CCCCN2[C@@H](CO)[C@@H](c3ccc(/C=C/c4ccccc4)cc3)[C@@H]2C1 | . | 0 | . | . | . | .
O=C(Cc1ccncc1)N1CCCCN2[C@H](CO)[C@H](c3ccc(C#CC4(O)CCCC4)cc3)[C@@H]2C1 | . | 0 | . | . | . | .
CCN(CC)c1ccc(/C=C2/C(=O)NC(=O)N(Cc3ccco3)C2=O)cc1 | 30 | . | -5 | 6 | 24* | -3
CN1CCC(N(C)c2nc(-c3ccccc3)nc3ccccc23)CC1 | 35 | 0 | 63* | 8 | 0 | -4
FC(F)(F)c1cccc(NC2=NCCS2)c1 | . | 44* | . | . | . | .
Nc1c(C(=O)NCCCc2ccccc2)c2nc3ccccc3nc2n1Cc1cccs1 | 2 | . | 3 | 12 | 22* | -14
COC(=O)[C@H]1[C@H](CO)[C@H]2Cn3c(ccc(-c4cccnc4)c3=O)[C@@H]1N2CCc1ccccc1 | . | 0 | . | . | . | .
O=C(/C=C/C=C/c1ccccc1)CC1(O)C(=O)Nc2ccccc21 (centres undefined) | -4 | 43* | -11 | 5 | 0 | 8
COc1ccc(C#Cc2ccc([C@H]3[C@H]4CN(C(=O)Cc5cccnc5)CCCCN4[C@H]3CO)cc2)cc1 | . | 0 | . | . | . | .
COc1ccccc1/C=C1\C(=O)NC(=S)N(c2ccccc2)C1=O | 24 | 0 | -13 | -11 | 4 | 0
CCCc1cc(=O)oc2cc(OCC(=O)N3CCN(Cc4ccc5c(c4)OCO5)CC3)ccc12 | -10 | 0 | -15 | 5 | -2 | -11
CCCCOc1nc2ccccc2c(=O)n1-c1ccccc1 | -4 | . | -17 | -4 | 13* | 4
COc1cc2c(cc1O)C[C@H]1NCCc3cc4c(c-2c31)OCO4 | 17 | 0 | 38* | -1 | -11 | -2
COc1ccc2cc(C(=O)C3CCCN(C4CCOCC4)C3)ccc2c1 (centres undefined) | -4 | 0 | 12 | -7 | 1 | -2
COC1=C(OC)[C@]23CCc4ccc(OC)c(OC)c4[C@]2(CCN3C)CC1=O | . | 0 | . | . | 13* | .
COc1cc2c(C(=O)O)c(C)n(C)c2cc1Br | 0 | 43* | -7 | 4 | 0 | 2
O=C(Cc1ccccn1)N1CC2(C1)[C@@H](c1ccccc1)[C@@H](CO)N2Cc1ccccn1 | . | 0 | . | . | . | .
COc1ccc(C#Cc2ccc([C@@H]3[C@@H](CO)N4CCCCN(C(=O)Cc5cccnc5)C[C@@H]34)cc2)cc1 | . | 0 | . | . | . | .
Cn1c(O)c(/C=C2\N=c3ccccc3=C2CCNC(=S)NC2CC2)c(=O)n(C)c1=O | -11 | 0 | -8 | 6 | 17* | 10
O=[N+]([O-])c1cccc(O)c1 | . | 0 | . | . | 2 | -11
